Experimental data reported in article PMC3705926 (Journal of ethnopharmacology, 2010).

Columns and labels:
[1] = test system: 2ERE-luciferase reporter (ER) in MCF-7 cells; test: 2ERE-luciferase reporter gene assay in transiently transfected MCF-7 cells; assay type: cell-based, human; details: 1 μg/ml, 16 h
5-HT7 [2] = target: T1, 5-HT7 (Homo sapiens, UniProt P34969); test: GTP shift experiment, [3H]LSD binding with or without 100 μM GTP
5-HT1A = target: T2, 5-HT1A (Homo sapiens, UniProt P08908); test: Serotonin 5-HT1A receptor radioligand binding; details: read-out: IC50, binding to serotonin receptor 5-HT1A
T2 sequence (P08908 1-422): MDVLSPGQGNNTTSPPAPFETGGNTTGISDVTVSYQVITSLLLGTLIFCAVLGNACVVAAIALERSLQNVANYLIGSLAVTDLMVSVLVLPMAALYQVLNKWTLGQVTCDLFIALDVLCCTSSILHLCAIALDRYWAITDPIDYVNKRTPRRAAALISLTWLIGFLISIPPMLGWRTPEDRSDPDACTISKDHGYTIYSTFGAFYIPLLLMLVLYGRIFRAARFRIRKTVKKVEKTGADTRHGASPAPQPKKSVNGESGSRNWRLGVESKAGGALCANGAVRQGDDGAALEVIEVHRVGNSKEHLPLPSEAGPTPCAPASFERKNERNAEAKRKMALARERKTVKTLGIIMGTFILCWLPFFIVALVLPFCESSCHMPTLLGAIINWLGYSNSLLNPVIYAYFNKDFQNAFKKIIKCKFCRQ
Summary of the method: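 Competition binding used Cos M6 cell membrane homogenate with [3H]5-CT (1.0 nM final) in 100 mM Tris-HCl, 1 mM EDTA, 1% ascorbic acid, pH 7.7, at 37°C for 30 min. Binding was stopped by rapid filtration and four ice-cold buffer washes, then counted by scintillation. IC50 came from non-linear curve fitting of at least triplicate determinations.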

5-HT7 [3] = target: T1, 5-HT7; test: Serotonin 5-HT7 receptor radioligand binding; details: read-out: IC50, binding to serotonin receptor 5-HT7
[4] = [3H]-LSD displacement, absence of GTP, two-site fit

T1 sequence (P34969 whole entry): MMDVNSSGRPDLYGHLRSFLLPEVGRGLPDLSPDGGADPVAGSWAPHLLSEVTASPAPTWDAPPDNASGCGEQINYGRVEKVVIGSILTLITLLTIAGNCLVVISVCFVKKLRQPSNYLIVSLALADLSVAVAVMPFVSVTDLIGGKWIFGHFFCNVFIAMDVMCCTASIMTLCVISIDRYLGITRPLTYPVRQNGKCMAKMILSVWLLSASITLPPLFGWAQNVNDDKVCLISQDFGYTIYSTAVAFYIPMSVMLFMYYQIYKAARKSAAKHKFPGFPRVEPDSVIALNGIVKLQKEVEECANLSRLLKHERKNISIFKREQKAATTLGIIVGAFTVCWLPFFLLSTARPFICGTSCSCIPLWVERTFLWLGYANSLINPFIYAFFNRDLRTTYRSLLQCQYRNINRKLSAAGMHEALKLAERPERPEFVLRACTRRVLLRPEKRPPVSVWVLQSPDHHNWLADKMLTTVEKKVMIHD

Substance	fold increase in luciferase activity [1]	IC50, high-affinity state (5-HT7 [2]; [4])	IC50, low affinity state (5-HT7 [2]; [4])	Ki, high-affinity state (5-HT7 [2]; [4])	Ki, low affinity state (5-HT7 [2]; [4])	agonist/antagonist character at the 5-HT7 receptor (5-HT7 [2]; from GTP shift of the binding curve)	IC50 after addition of GTP (monophasic, low-affinity state) (5-HT7 [2]; with 100 μM GTP)	Ki after addition of GTP (5-HT7 [2]; with 100 μM GTP)	IC50 (5-HT1A)	IC50 (5-HT7 [3])
9, 10-methylenedioxy-5, 6-Z-fadyenolide [Compound 1]	not active	0.014 µg/mL	37.7 µg/mL	0.00848 µg/mL	0.0267 µg/mL	partial agonist	11.5 µg/mL	6880 µg/mL	16.1 µM	8.3 µM
piperolide [Compound 3]	8.4 fold									34.7 µM
5, 6-Z-fadyenolide [Compound 2]	9.8 fold									23.2 µM
